Reference: ChEMBL document CHEMBL4689842, “EUbOPEN Chemogenomics Library wave 1” (2021)

What was measured:
Assay type in all cases: toxicity, cell-based
U2OS [1] = test: Multiplex assay against U2OS; conditions: human
Outline: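 On a CQ1 microscope at 37°C and 5% CO2, live cells were imaged after compound addition. They had been stained at seeding with Hoechst33342, BioTracker Green Microtubule Cytoskeleton Dye, MitoTracker Red and Annexin V Alexa Fluor 680. CellPathfinder machine-learning gating assigned cells to Hoechst high-intensity objects or normal cells, normal cells to healthy, pyknosed or fragmented nuclei, and pyknosed cells to mitotic or apoptotic. Tubulin, mitochondrial-mass and membrane-permeability phenotypes are per cents of healthy-nucleus cells.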

HEK-293T = test: Incucyte cell viability with HEK293T; conditions: human, 10 µM, compound concentration 10 uM; also: filed as whole numbers so only -1 and 0 and 1 occur
Fibroblast = test: Incucyte cell viability with human fibroblast; conditions: 10 µM, compound concentration 10 uM; also: filed as whole numbers so only -1 and 0 and 1 occur
U2OS [2] = test: Incucyte cell viability with U2OS; conditions: human, 10 µM, compound concentration 10 uM; also: filed as whole numbers so only -1 and 0 and 1 occur
[3] = 12 h, 1 µM, compound concentration 1 uM, replicate 1
[4] = 12 h, 1 µM, compound concentration 1 uM, replicate 2
[5] = 12 h, 10 µM, compound concentration 10 uM, replicate 1
[6] = 12 h, 10 µM, compound concentration 10 uM, replicate 2
[7] = 24 h, 1 µM, compound concentration 1 uM, replicate 1
[8] = 24 h, 1 µM, compound concentration 1 uM, replicate 2
[9] = 24 h, 10 µM, compound concentration 10 uM, replicate 1
[10] = 24 h, 10 µM, compound concentration 10 uM, replicate 2
[11] = 48 h, 1 µM, compound concentration 1 uM, replicate 1
[12] = 48 h, 1 µM, compound concentration 1 uM, replicate 2
[13] = 48 h, 10 µM, compound concentration 10 uM, replicate 1
[14] = 48 h, 10 µM, compound concentration 10 uM, replicate 2
[15] = 6 h, replicate number 1, timepoint 6 hours
[16] = 12 h, replicate number 1, timepoint 12 hours
[17] = 18 h, replicate number 1, timepoint 18 hours
[18] = 24 h, replicate number 1, timepoint 24 hours

## Cl.Cl.Nc1ncnc2c1c(-c1cccc(OCc3ccccc3)c1)cn2[C@H]1C[C@@H](CN2CCC2)C1
U2OS [1]; [3]
  Population Apoptotic (%): 33%
  Population Fragmented Nuclei (%): 13%
  Population Healthy Nuclei (%): 70%
  Population Hoechst High Intensity Objects (%): 5%
  Population Membrane Permeable-Phenotype (%): 8%
  Population Mitochondria Different-Phenotype (%): 58%
  Population Mitotic Cells (%): 66%
  Population Normal (%): 94%
  Population Pyknosed Nuclei (%): 16%
  Population Tubulin-Different-Phenotype (%): 38%
  Total Cell Count: 176
U2OS [1]; [4]
  Population Apoptotic (%): 29%
  Population Fragmented Nuclei (%): 11%
  Population Healthy Nuclei (%): 67%
  Population Hoechst High Intensity Objects (%): 6%
  Population Membrane Permeable-Phenotype (%): 3%
  Population Mitochondria Different-Phenotype (%): 71%
  Population Mitotic Cells (%): 70%
  Population Normal (%): 93%
  Population Pyknosed Nuclei (%): 20%
  Population Tubulin-Different-Phenotype (%): 52%
  Total Cell Count: 55
U2OS [1]; [5]
  Population Apoptotic (%): 81%
  Population Fragmented Nuclei (%): 23%
  Population Healthy Nuclei (%): 41%
  Population Hoechst High Intensity Objects (%): 9%
  Population Membrane Permeable-Phenotype (%): 67%
  Population Mitochondria Different-Phenotype (%): 100%
  Population Mitotic Cells (%): 18%
  Population Normal (%): 90%
  Population Pyknosed Nuclei (%): 35%
  Population Tubulin-Different-Phenotype (%): 100%
  Total Cell Count: 135
U2OS [1]; [6]
  Population Apoptotic (%): 85%
  Population Fragmented Nuclei (%): 22%
  Population Healthy Nuclei (%): 47%
  Population Hoechst High Intensity Objects (%): 8%
  Population Membrane Permeable-Phenotype (%): 77%
  Population Mitochondria Different-Phenotype (%): 97%
  Population Mitotic Cells (%): 14%
  Population Normal (%): 91%
  Population Pyknosed Nuclei (%): 29%
  Population Tubulin-Different-Phenotype (%): 97%
  Total Cell Count: 90
U2OS [1]; [7]
  Population Apoptotic (%): 56%
  Population Fragmented Nuclei (%): 10%
  Population Healthy Nuclei (%): 69%
  Population Hoechst High Intensity Objects (%): 4%
  Population Membrane Permeable-Phenotype (%): 5%
  Population Mitochondria Different-Phenotype (%): 62%
  Population Mitotic Cells (%): 43%
  Population Normal (%): 95%
  Population Pyknosed Nuclei (%): 20%
  Population Tubulin-Different-Phenotype (%): 34%
  Total Cell Count: 176
U2OS [1]; [8]
  Population Apoptotic (%): 28%
  Population Fragmented Nuclei (%): 13%
  Population Healthy Nuclei (%): 64%
  Population Hoechst High Intensity Objects (%): 6%
  Population Membrane Permeable-Phenotype (%): 4%
  Population Mitochondria Different-Phenotype (%): 68%
  Population Mitotic Cells (%): 71%
  Population Normal (%): 93%
  Population Pyknosed Nuclei (%): 21%
  Population Tubulin-Different-Phenotype (%): 39%
  Total Cell Count: 50
U2OS [1]; [9]
  Population Apoptotic (%): 90%
  Population Fragmented Nuclei (%): 25%
  Population Healthy Nuclei (%): 30%
  Population Membrane Permeable-Phenotype (%): 92%
  Population Mitochondria Different-Phenotype (%): 100%
  Population Mitotic Cells (%): 9%
  Population Pyknosed Nuclei (%): 43%
  Population Tubulin-Different-Phenotype (%): 100%
  Total Cell Count: 157
U2OS [1]; [10]
  Population Apoptotic (%): 92%
  Population Fragmented Nuclei (%): 21%
  Population Healthy Nuclei (%): 35%
  Population Hoechst High Intensity Objects (%): 9%
  Population Membrane Permeable-Phenotype (%): 93%
  Population Mitochondria Different-Phenotype (%): 96%
  Population Mitotic Cells (%): 7%
  Population Normal (%): 90%
  Population Pyknosed Nuclei (%): 42%
  Population Tubulin-Different-Phenotype (%): 96%
  Total Cell Count: 104
U2OS [1]; [11]
  Population Apoptotic (%): 65%
  Population Fragmented Nuclei (%): 10%
  Population Healthy Nuclei (%): 73%
  Population Hoechst High Intensity Objects (%): 2%
  Population Membrane Permeable-Phenotype (%): 4%
  Population Mitochondria Different-Phenotype (%): 34%
  Population Mitotic Cells (%): 34%
  Population Normal (%): 97%
  Population Pyknosed Nuclei (%): 16%
  Population Tubulin-Different-Phenotype (%): 23%
  Total Cell Count: 182
U2OS [1]; [12]
  Population Apoptotic (%): 47%
  Population Fragmented Nuclei (%): 8%
  Population Healthy Nuclei (%): 76%
  Population Hoechst High Intensity Objects (%): 3%
  Population Membrane Permeable-Phenotype (%): 12%
  Population Mitochondria Different-Phenotype (%): 44%
  Population Mitotic Cells (%): 52%
  Population Normal (%): 96%
  Population Pyknosed Nuclei (%): 15%
  Population Tubulin-Different-Phenotype (%): 26%
  Total Cell Count: 55
U2OS [1]; [13]
  Population Apoptotic (%): 100%
  Population Fragmented Nuclei (%): 30%
  Population Healthy Nuclei (%): 7%
  Population Hoechst High Intensity Objects (%): 12%
  Population Membrane Permeable-Phenotype (%): 100%
  Population Mitochondria Different-Phenotype (%): 100%
  Population Mitotic Cells (%): 0%
  Population Normal (%): 87%
  Population Pyknosed Nuclei (%): 61%
  Population Tubulin-Different-Phenotype (%): 100%
  Total Cell Count: 203
U2OS [1]; [14]
  Population Apoptotic (%): 96%
  Population Fragmented Nuclei (%): 21%
  Population Healthy Nuclei (%): 38%
  Population Hoechst High Intensity Objects (%): 23%
  Population Membrane Permeable-Phenotype (%): 96%
  Population Mitotic Cells (%): 3%
  Population Normal (%): 76%
  Population Pyknosed Nuclei (%): 40%
  Total Cell Count: 130
HEK-293T; [15]
  Growth Rate: 0
HEK-293T; [16]
  Growth Rate: 0
HEK-293T; [17]
  Growth Rate: 0
HEK-293T; [18]
  Growth Rate: 0
Fibroblast; [15]
  Growth Rate: 0
Fibroblast; [16]
  Growth Rate: 0
Fibroblast; [17]
  Growth Rate: 0
Fibroblast; [18]
  Growth Rate: 0
U2OS [2]; 0 h, replicate number 1, timepoint 0 hours
  Growth Rate: 0
U2OS [2]; [15]
  Growth Rate: 0
U2OS [2]; [16]
  Growth Rate: 0
U2OS [2]; 12 h, replicate number 2, timepoint 12 hours
  Growth Rate: 1
U2OS [2]; [17]
  Growth Rate: 0
U2OS [2]; 18 h, replicate number 2, timepoint 18 hours
  Growth Rate: 1
U2OS [2]; [18]
  Growth Rate: 0
